Assay results from ChEMBL document CHEMBL1125636, “L-687,908, a potent hydroxyethylene-containing HIV protease inhibitor” (J Med Chem, 1991).
In brackets after ≈: the same amount, converted by molar mass. Where a SMILES comes first, the peptide text is derived from it.

Experiments:
[1] = target: Human immunodeficiency virus type 1 protease (Human immunodeficiency virus 1, UniProt Q72874); assay: Inhibition of HIV-1 protease; format: functional
Method in brief: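 HIV-1 protease peptide hydrolysis: octapeptide substrate H2N-ValSerGlnAsn(β-naphthyl-Ala)ProIle-Val-OH at 430 μM (Km = 160 μM), enzyme at 0.030 nM; cleavage quantitated by HPLC; IC50 from this readout.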

H9 = assay: Minimum inhibitory concentration required to prevent HIV infection was determined in H9 human T-lymphoid cell culture; format: functional
Method in brief: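 H9 human T-lymphoid cells were infected with HIV-1 IIIb at a multiplicity of infection of 1.0%, with no compound present. Compound was added 1 day after infection, predissolved in DMSO and serially diluted in RPMI-1640 with 10% FBS. Medium with fresh compound was replaced every 2–3 days. Cells were harvested at 14 days and scored by immunofluorescence with anti-HIV-1 human serum. MIC was the lowest concentration totally preventing spread beyond the initially infected cells.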

Renin [2] = target: T1, Renin (Rattus norvegicus, UniProt P08424); assay: Concentration required to inhibit 50% activity of plasma renin was determined at pH 7.4; Inactive; format: functional, cell-free
T1 sequence (P08424 whole entry): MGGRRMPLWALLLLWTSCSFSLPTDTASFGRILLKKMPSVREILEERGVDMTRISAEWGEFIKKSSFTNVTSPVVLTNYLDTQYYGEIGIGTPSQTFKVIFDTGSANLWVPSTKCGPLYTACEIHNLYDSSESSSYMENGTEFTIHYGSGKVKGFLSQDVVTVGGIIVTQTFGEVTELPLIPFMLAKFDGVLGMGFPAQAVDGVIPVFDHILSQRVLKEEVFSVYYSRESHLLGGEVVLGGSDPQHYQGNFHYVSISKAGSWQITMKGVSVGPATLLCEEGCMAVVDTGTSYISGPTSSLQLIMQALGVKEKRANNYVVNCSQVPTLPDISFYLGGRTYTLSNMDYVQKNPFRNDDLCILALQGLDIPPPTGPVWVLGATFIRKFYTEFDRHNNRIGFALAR

Renin [3] = target: T1, Renin; assay: Concentration required to inhibit 50% activity of renin was determined; format: functional
Method in brief: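 Purified plasma renin, assayed at pH 7.4; IC50 reported.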

CC(C)CC(NC(=O)[C@H](Cc1ccccc1)C[C@H](O)[C@H](Cc1ccccc1)NC(=O)OC(C)(C)C)C(=O)NCCc1ccccc1 (stereo partly specified) was tested, and the IC50 [1] was 12 nM.

Molecule CC(C)(C)OC(=O)N[C@@H](Cc1ccccc1)[C@@H](O)C[C@@H](Cc1ccccc1)C(=O)NCc1ccccc1 has an IC50 [1] of 111 nM and an MIC (H9) of over 50 µM.

In the case of CC(C)CC(NC(=O)[C@H](Cc1ccccc1)C[C@H](O)[C@H](Cc1ccccc1)NC(=O)OC(C)(C)C)C(=O)NCc1ccccc1 (stereo partly specified), the IC50 [1] is reported as 1.4 nM and the MIC (H9) is reported as 3 µM (≈ 1.85 µg/mL).

In the case of CCC(C)C(NC(=O)[C@H](Cc1ccccc1)C[C@H](O)[C@H](Cc1ccccc1)NC(=O)OC(C)(C)C)C(=O)NCc1ccccc1 (stereo partly specified), the IC50 [1] is reported as 0.71 nM and the MIC (H9) is reported as 1.5 µM (≈ 0.924 µg/mL).

CCC(C)C(NC(=O)[C@H](Cc1ccccc1)C[C@H](O)[C@H](Cc1ccccc1)NC(=O)OC(C)(C)C)C(=O)NCC(O)CO (stereo partly specified) showed an IC50 [1] of 0.15 nM and an MIC (H9) of 1.5 µM (≈ 0.9 µg/mL).

CC(C)C[C@H](NC(=O)[C@H](Cc1ccccc1)C[C@H](O)[C@H](Cc1ccccc1)NC(=O)OC(C)(C)C)C(=O)N[C@@H](Cc1ccccc1)C(N)=O showed an IC50 [1] of 0.6 nM, an IC50 (Renin [2]) of over 10000 nM and an MIC (H9) of 6 µM (≈ 4.04 µg/mL).

For CC[C@H](C)[C@H](NC(=O)[C@H](Cc1ccccc1)C[C@H](O)[C@H](Cc1ccccc1)NC(=O)OC(C)(C)C)C(=O)NCc1nc2ccccc2[nH]1, the IC50 [1] was 0.07 nM and the MIC (H9) was 0.2 µM (≈ 0.131 µg/mL).

CC[C@H](C)[C@H](NC(=O)[C@H](C/C=C/c1ccccc1)C[C@H](O)[C@H](Cc1ccccc1)NC(=O)OC(C)(C)C)C(=O)NCc1nc2ccccc2[nH]1 was tested, and the IC50 [1] was 0.03 nM and the MIC (H9) was 0.012 µM (≈ 0.00818 µg/mL).

CC(C)C[C@H](NC(=O)[C@H](Cc1ccccc1)C[C@H](O)[C@H](Cc1ccccc1)NC(=O)[C@H](Cc1ccccc1)NC(=O)OC(C)(C)C)C(=O)N[C@@H](Cc1ccccc1)C(N)=O was tested, and the IC50 [1] was 20 nM.

For CC(C)C[C@H](NC(=O)[C@H](Cc1ccccc1)C[C@H](O)[C@H](Cc1ccccc1)NC(=O)CC(C)(C)C)C(=O)N[C@@H](Cc1ccccc1)C(N)=O, the IC50 [1] was 6 nM.

CC(C)CC(NC(=O)[C@H](Cc1ccccc1)C[C@H](O)[C@H](Cc1ccccc1)NC(=O)OC(C)(C)C)C(N)=O (stereo partly specified) showed an IC50 [1] of 12 nM and an MIC (H9) of 6 µM (≈ 3.15 µg/mL).

CC(C)CCNC(=O)[C@H](Cc1ccccc1)C[C@H](O)[C@H](Cc1ccccc1)NC(=O)OC(C)(C)C showed an IC50 [1] of 470 nM.

CC(C)C[C@H](NC(=O)[C@H](C/C=C/c1ccccc1)C[C@H](O)[C@H](Cc1ccccc1)NC(=O)OC(C)(C)C)C(=O)N[C@@H](Cc1ccccc1)C(N)=O gave an IC50 [1] of 0.15 nM and an MIC (H9) of 6 µM (≈ 4.19 µg/mL).

For CC(C)C[C@H](NC(=O)[C@H](Cc1ccccc1)C[C@H](O)[C@H](Cc1ccccc1)NC(=O)[C@H](Cc1ccccc1)NC(=O)[C@H](Cc1ccccc1)NC(=O)OC(C)(C)C)C(=O)N[C@@H](Cc1ccccc1)C(N)=O (HELM PEPTIDE1{[CC(C)(C)OC(=O)[*:2]].F.F.[O=C([C@H](Cc1ccccc1)C[C@H](O)[C@H](Cc1ccccc1)N[*:1])[*:2]].L.F.[am]}$$$$V2.0), the IC50 [1] was 1 nM, the IC50 (Renin [3]) was 73 nM and the MIC (H9) was 50 µM (≈ 48.4 µg/mL).
